Article PMC3401475 (Nucleic Acids Research, 2012)
Values belong to the molecule of their own block, whether it stands above or below them.

Key:
(CUG)10 RNA = experiment: SPR binding to
In short: (§1)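 Streptavidin coupled to both flow cells of a CM5 dextran chip after EDC/NHS activation. 5'-Biotin RNA captured at 200–1000 RU; reference cell biotin-blocked. Compound concentrations flowed in HBS-N (0.01 M HEPES, 0.15 M NaCl, pH 7.4) […]. Dissociation ≥200 s, then 0.5 or 1 M NaCl regeneration. Duplicate injections, buffer-blank subtracted. Global 1:1 Langmuir fit. KD averaged over two chips with different RNA densities. t1/2 = ln2/koff.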

[1] = Relative fluorescence quantum yield; assay type: physicochemical; conditions: in methanol, excitation 362 nm
human fibroblast cells = experiment: MTT cell viability, human fibroblasts; assay type: cell-based; conditions: at concentrations up to 500 µM
(CCUG)10 RNA = experiment: SPR binding to
In short: as §1

C2C12 mouse myoblasts = experiment: MTT cell toxicity, mouse myoblasts; assay type: cell-based; conditions: 48 h, all concentrations tested
In short: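 C2C12 myoblasts in DMEM (10% FBS, 1% penicillin–streptomycin) grown to ~80% confluence at 37°C under CO2. Compound at varying concentrations (up to 1 mM), 48 h, 37°C. MTT in medium added for 4 h at 37°C, then isopropanol solubilisation; absorbance read at 600 nm.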

Apparent KD ((CUG)10 RNA; (CUG)10, HBS-N pH 7.4, average of two titrations): complete lack of binding | fluorescence quantum yield relative to quinine sulfate [1]: 0.64
Structure (SMILES): CCc1nc2cc3ccccc3cc2cc1C(=O)O [Compound 2, ethylbenzo[g]quinoline carboxylic acid]
toxicity by MTT assay (human fibroblast cells): no toxicity

Residence time t1/2 ((CCUG)10 RNA; (CCUG)10, t1/2 = ln2/kd): 4 s | Kd ((CCUG)10 RNA; read-out: Apparent KD, (CCUG)10, HBS-N pH 7.4, average of two titrations): 1.96 µM | Residence time t1/2 ((CUG)10 RNA; (CUG)10, t1/2 = ln2/kd): 14 s | Kd ((CUG)10 RNA; read-out: Apparent KD, (CUG)10, HBS-N pH 7.4, average of two titrations): 0.409 µM
Structure (SMILES): NC[C@@H]1O[C@H](O[C@H]2[C@@H](O)[C@H](O[C@@H]3[C@@H](O)[C@H](N)C[C@H](N)[C@H]3O[C@H]3O[C@H](CN)[C@@H](O)[C@H](O)[C@H]3N)O[C@@H]2CO)[C@H](N)[C@@H](O)[C@@H]1O [Neomycin, Neomycin B]

Structure (SMILES): CO[C@@]12[C@H](COC(N)=O)C3=C(C(=O)C(C)=C(N)C3=O)N1C[C@@H]1N[C@@H]12 [mitomycin C]
toxicity by MTT assay (C2C12 mouse myoblasts): significant toxicity
